Most compounds without a hit are left out; they make up all but 2.4% or so of the library.
MC4R antag cAMP = antagonists of human melanocortin 4 receptor (MC4R); MC4R-expressing cells, MTII-stimulated cAMP, LANCE TR-FRET; inhibition, % at 6.5 µM; hit rate 0.48% among 360,000; P32245;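 active = inhibition above its plate's cutoff, the mean of tested wells on that plate plus 3 SD, cut at about 29% in these data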;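 also: 0% = Melanotan II alone and 100% = Melanotan II plus saturating MCL0020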
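Test system: U2OS cells stably expressing human melanocortin 4 receptor (MC4R); also added: Melanotan II challenge; compound: 6.5 µM single dose; timing: 30-min compound preincubation, 1-h Melanotan II challenge, 1-h detection, room temperature; signal: Eu-cAMP/anti-cAMP TR-FRET, emission 671 nm; repeats: one well per compound, no replicates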
HTR5A inv ag = HTR5A inverse agonism, opioid heterodimer counter-screen; P47898; HTR5A cell line, luminescence; inhibition, % at 9.3 µM; hit rate 0.083% among 340,000; in the data active = inhibition mostly above about 23%, no sharp cut-off; inactive = mostly below about 18%;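 also: 0% = cells with DMSO and 100% = no-cell wells with DMSO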
HTR5A ag = activates human HTR5A in OPRM1-OPRD1 agonist counter-screen; P47898; HTR5A agonist assay, luminescence, cell-based; activation, % at 9.3 µM; hit rate 0.61% among 340,000; in the data active = activation mostly above about 9.5%, no sharp cut-off; inactive = mostly below about 7.6%;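 also: 0% = cells with vehicle only and 100% = reference agonist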
MOR-DOR inv ag = mu-delta opioid heterodimer inverse agonism; P35372+P41143; hit rate 0.21% among 340,000; cell-based MOR-DOR heterodimer luminescence; inhibition, % at 9.3 µM; AID 504357; in the data active = inhibition above about 22%, passing the limit was not always enough;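 also: 0% = cells with DMSO and 100% = wells without cells with DMSO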
Target sequence (P35372 whole entry, looked up): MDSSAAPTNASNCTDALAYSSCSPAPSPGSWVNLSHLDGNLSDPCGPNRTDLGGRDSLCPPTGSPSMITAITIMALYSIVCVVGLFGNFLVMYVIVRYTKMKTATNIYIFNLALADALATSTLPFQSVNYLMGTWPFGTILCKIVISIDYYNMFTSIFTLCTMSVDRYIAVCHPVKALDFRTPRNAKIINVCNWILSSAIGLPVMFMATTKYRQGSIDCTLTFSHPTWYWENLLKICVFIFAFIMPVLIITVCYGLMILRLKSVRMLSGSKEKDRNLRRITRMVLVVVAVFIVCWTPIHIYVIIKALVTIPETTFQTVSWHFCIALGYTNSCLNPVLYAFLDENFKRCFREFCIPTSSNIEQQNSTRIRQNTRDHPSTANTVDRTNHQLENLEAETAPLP
Target sequence (P41143 whole entry, looked up): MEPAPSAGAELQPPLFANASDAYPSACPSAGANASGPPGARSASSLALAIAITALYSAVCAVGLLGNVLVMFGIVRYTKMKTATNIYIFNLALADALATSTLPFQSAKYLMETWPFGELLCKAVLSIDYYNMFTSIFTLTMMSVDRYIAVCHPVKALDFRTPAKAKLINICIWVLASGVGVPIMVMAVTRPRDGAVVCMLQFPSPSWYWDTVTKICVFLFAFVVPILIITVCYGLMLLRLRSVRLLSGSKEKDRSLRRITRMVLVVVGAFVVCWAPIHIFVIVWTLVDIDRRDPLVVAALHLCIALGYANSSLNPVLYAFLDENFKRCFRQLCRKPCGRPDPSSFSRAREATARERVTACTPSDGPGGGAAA
MC4R barr agon = activates human MC4R beta-arrestin recruitment. P32245. U2OS MC4R beta-arrestin complementation, luminescence; percent of melanotan II response, DMSO zero. hit rate 0.98% among 360,000. activation, % at 8.9 µM;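 active = activation above a per-plate cutoff, the mean activation of sample wells on that plate plus 3 SD, cut at about 8% in these data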
MOR-DOR ag = OPRM1-OPRD1 heterodimerization agonism; P35372+P41143; cells, luminescence; activation, % at 9.3 µM; hit rate 0.3% among 340,000; AID 504326; in the data active = activation above about 18%;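 also: 0% = vehicle-treated cells and 100% = reference agonist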
MC4R barr conf = human MC4R beta-arrestin agonism confirmation | U2OS MC4R beta-arrestin recruitment, luminescence; scaled DMSO 0%, Melanotan II 100% | AID 602192 | hit rate 31% among 2,400 | shares compounds with MC4R barr agon | activation, % at 8.9 µM;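 active = mean activation across replicates above the hit cutoff set in the earlier primary screen, cut at about 8% in these data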
MOR DOR agonist = activates mu-delta opioid heterodimer, MC4R agonist counter-screen; shares compounds with MC4R barr agon; U2OS PathHunter beta-arrestin, beta-gal luminescence; percent of deltorphin B response, DMSO zero; activation, % at 9.2 µM; hit rate 5.8% among 2,400; AID 602194;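 active = mean activation across replicates exceeds the hit threshold derived in the earlier primary screen, cut at about 18% in these data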;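 also: 100% = deltorphin B at 0.9 µM final and 0% = DMSO alone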
* marks the source's active call; other numbers are inactive results; i = inactive; · = not tested or not shown.

SMILES | MC4R antag cAMP | HTR5A inv ag | HTR5A ag | MOR-DOR inv ag | MC4R barr agon | MOR-DOR ag | MC4R barr conf | MOR DOR agonist
CCCS(=O)(=O)NC(=O)C1(C)CCCN(C(=O)c2ccccc2F)C1 (stereo unspecified) | 18 | · | · | · | -1 | · | · | ·
COc1ccc(CN(C)C(=O)c2cc(S(=O)(=O)Nc3ccccc3F)ccc2C)c(OC)c1 | 11 | 15 | 7 | -9 | 12* | 3 | 1 | 2
COc1ccc(N2C(=S)N=C(Nc3cccc(C)c3)C23CCCCC3)cc1 | 5 | -17 | 4 | -14 | 24* | 3 | 9.6* | 8
CCOC(=O)N1CCC(N2C(=O)c3ccc(C(=O)Nc4cccc(OC)c4)cc3C2=O)CC1 | 1 | -2 | 1 | 15 | 12* | -3 | 2 | 4
Cc1[nH]n(-c2ccccc2)c(=O)c1C=NCCc1ccccc1 | 9 | -1 | 2 | 12 | -1 | -2 | · | ·
CSc1ccc(C(=O)NC2CCSc3ccccc32)cc1 (stereo unspecified) | -4 | -9 | 10 | -30 | 21* | 4 | 3 | 6
COc1ccc(C(CNC(=O)c2ccccc2SC)N(C)C)cc1 (stereo unspecified) | -8 | -2 | 1 | -55 | 1 | 12 | · | ·
CCCCCCCCNC(=O)c1cccnc1SCC(=O)Nc1ccc(OC)cc1OC | 5 | -12 | -1 | -8 | 11* | 1 | 18* | 29*
Cc1ccc(-c2nn(CC(=O)NCc3cc(-c4nn(C)c(=O)c5ccccc45)ccc3C)c(=O)c3ccccc23)cc1 | 4 | -2 | -4 | 8 | 16* | -1 | 25* | 6
O=C(NC(C(=O)N/N=C/c1cc([N+](=O)[O-])ccc1O)c1n[nH]c(=O)c2ccccc12)c1ccccc1 (stereo unspecified) | 6 | 24 | -9 | 4 | -4 | 0 | · | ·
CCc1ccc(-c2nc(NC(=O)c3ccc(OCC(=O)Nc4ccc(F)cc4)c(OC)c3)sc2C)cc1 | 13 | 19 | 8 | 5 | 11* | -1 | 10* | 5
COc1ccc(CNC(=O)COC(=O)CN2C(=O)NC3(CCCC3)C2=O)cc1 | -1 | 3 | -1 | 5 | -1 | -1 | · | ·
O=c1c2ccccc2nc(/C=C/c2ccc(O)cc2)n1CCc1ccccc1 | 16 | -16 | 6 | -41 | 15* | 8 | 1 | 7
CCOc1ccc(C(C)NC(=O)c2ccc3c(c2)NC(=O)C(C)S3)cc1OCC (stereo unspecified) | -4 | -1 | 0 | 10 | 0 | -2 | · | ·
COc1cc(/C=C(\C#N)c2nc3ccccc3s2)ccc1OCC(=O)Nc1ccccc1 | 3 | -14 | 5 | -8 | 49* | 1 | 30* | 10
COc1ccc(C2=C(C=O)Cc3ccccc3O2)cc1 | 15 | -32 | 2 | -32 | 1 | 6 | · | ·
CCCOC(=O)c1cccc(Nc2nc(-c3cccnc3)nc3ccccc23)c1 | 21 | -79 | 14* | -22 | 26* | 5 | 17* | 11
CC(=O)N1c2c(cc(Br)cc2S(=O)(=O)N2CCN(c3ccccn3)CC2)CC1C (stereo unspecified) | 0 | -5 | 4 | 10 | 0 | -2 | · | ·
O=C(N=Nc1c(O)n(Cc2ccccc2)c2ccccc12)c1cc2ccccc2cc1O | -6 | 19 | -7 | 6 | 16* | -1 | 19* | 16
COc1ccc(NC(=O)c2cc(S(=O)(=O)N3CCCCC3)c[nH]2)cc1Cl | 12 | -5 | 2 | -23 | 3 | 4 | · | ·
Cc1cc(NC(=O)c2cccc(COc3ccc(Br)cc3)c2)no1 | -7 | 1 | 0 | -38 | 12* | 7 | 12* | 4
O=C(CNCCC1=CCCCC1)Nc1ccc(N2CCCCCC2)cc1 | 6 | -2 | 4 | -84 | 13* | 16 | 9.4* | 16
COc1ccccc1NC(=O)CSc1nccc(=O)[nH]1 | -4 | -9 | -1 | 9 | -2 | -2 | · | ·
